Only some compounds are listed: those with a hit (about 2.3% of all), similar ones and a draw of the others.
TPT1 inhibitor: C. albicans TPT1 enzyme inhibition | inhibition, % at 5 µM | 300,000 compounds, 0.81% hits | AID 1962 | recombinant caTPT1, FP RNA substrate dephosphorylation;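 active means inhibition above the mean of all tested compounds plus 3 SD, set per screening campaign, cut at about 24% in these data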;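 further: plate controls were DMSO alone for no effect and ferristatin control at 100 nM for full effect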
HNF4A DNA FP: change in binding of human HNF4 alpha to DNA; P41235; HNF4a-FITC DNA binding, fluorescence polarization, 1 h; activity change, % at 10 µM; 360,000 compounds, 0.3% hits; in the data active means activity change above about 30%, passing the limit was not always enough
Rpn11 block: blocks the human proteasome subunit Rpn11; calls only at 20 µM; 360,000 compounds, 0.59% hits; human 26S proteasome, Ub4-pepOG fluorescence polarization; 20S core pre-blocked with epoxomicin;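 active means inhibition at 20 µM, scaled to each plate's controls, above about 33%, limit read from the data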
CRFR2-BP antag: blocks CRF-induced signaling of the CRF-BP/CRF-R2 complex | HEK293 CRF-R2/CRF-BP, CRF-induced calcium fluorescence | inhibition, % at 11.8 µM | 350,000 compounds, 0.59% hits;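 active means inhibition of the ligand-induced calcium signal above about 50% at the single tested concentration, limit read from the data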
CSN inh: inhibitors of human CSN-mediated cullin deneddylation | inhibition, % at 12.5 µM | Purified CSN, SCF-Nedd8-OG deneddylation, fluorescence polarization | 360,000 compounds, 0.38% hits | AID 651999 | Q92905;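 active means pattern-corrected inhibition above about 35%, with an unprinted fluorescence ratio check between 0.5 and 1.5, limit read from the data, passing the limit was not always enough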;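 further: 0% = enzyme with substrate and 100% = substrate without enzyme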
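Assay system: HEK293T-derived human Csn5 enzyme; quantity: 0.24 nM enzyme; medium: Tris/NaCl/DTT buffer, pH 7.5; also added: substrate SCFSkp2-Nedd8OG, 10 nM; doses: 12.5 µM compound; schedule: 90 min reaction at room temperature; signal: FP; read-out: % inhibition of substrate cleavage by Csn5; benchmarks: substrate-only high control, full reaction low control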
CRFBP-R2 agonist: agonists of human CRF-binding protein/CRF-R2 receptor complex | HEK293 CRF-R2/CRF-BP, calcium dye fluorescence (FLIPR); percent of saturating CRF peptide response | activation, % at 13.2 µM | 350,000 compounds, 0.46% hits;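 active means activation of at least 50%, plus an integration ratio under a set limit after plate pattern correction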;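 further: plate controls were neutral control wells without compound for no effect and CRF at EC100 for full effect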
Rpn11 confirm: confirmation of human proteasome Rpn11 inhibitors. shares compounds with Rpn11 block. purified human 26S proteasome, Ub4-pepOG fluorescence polarization; proteasome pretreated with epoxomicin. inhibition, % at 20 µM. 1,900 compounds, 29% hits
MMP-2 inh: MMP-2 (human) inhibition counter-screen; shares compounds with Rpn11 block; recombinant MMP-2, FRET peptide cleavage fluorescence; inhibition, % at 20 µM; 1,900 compounds, 4% hits;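 further: human MMP-2 activated beforehand with APMA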
Thrombin FP: counter-screen for RPN11 inhibitors: inhibition of bovine thrombin | shares compounds with Rpn11 block | bovine thrombin cleavage of Ub4-pepOG, fluorescence polarization | inhibition, % at 20 µM | 1,900 compounds, 13% hits;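 active means mean inhibition at least 40% at 20 µM, or signal 3 deviations below plate average, so some actives read negative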;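 further: plate controls were thrombin with DMSO for no effect and buffer wells lacking thrombin for full effect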
Target sequence (P00735 whole entry, looked up): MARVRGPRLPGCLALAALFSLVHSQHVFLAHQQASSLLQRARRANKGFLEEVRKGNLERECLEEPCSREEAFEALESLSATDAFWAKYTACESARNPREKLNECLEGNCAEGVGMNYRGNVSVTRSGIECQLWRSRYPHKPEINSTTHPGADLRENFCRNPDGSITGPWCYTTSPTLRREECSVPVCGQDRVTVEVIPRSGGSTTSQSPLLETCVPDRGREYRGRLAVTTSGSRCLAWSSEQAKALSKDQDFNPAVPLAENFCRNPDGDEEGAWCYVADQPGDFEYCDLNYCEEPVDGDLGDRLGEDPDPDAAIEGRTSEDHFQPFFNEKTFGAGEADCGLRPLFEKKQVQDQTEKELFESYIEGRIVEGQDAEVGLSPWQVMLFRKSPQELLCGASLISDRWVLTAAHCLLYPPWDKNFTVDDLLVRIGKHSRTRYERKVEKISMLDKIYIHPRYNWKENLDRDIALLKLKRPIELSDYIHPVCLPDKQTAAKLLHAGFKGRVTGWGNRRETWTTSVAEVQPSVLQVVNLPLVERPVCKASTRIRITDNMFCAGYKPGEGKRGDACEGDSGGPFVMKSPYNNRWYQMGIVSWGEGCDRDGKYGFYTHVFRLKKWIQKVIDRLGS
* hit, by the source's call; i = inactive; . = no result given; + = active, no number. Unless noted, no stated cut-off is given here; in the data, active means inhibition above about 40%; inactive means the rest.

SMILES	TPT1 inhibitor	HNF4A DNA FP	Rpn11 block	CRFR2-BP antag	CSN inh	CRFBP-R2 agonist	Rpn11 confirm	MMP-2 inh	Thrombin FP
O=C(COC(=O)CCc1ccccc1)Nc1cc([N+](=O)[O-])ccc1F	-2	-2	i	-1	-1	-2	.	.	.
Cc1ccc(N(Cc2ccccc2)C(=O)c2cc(S(=O)(=O)N3CCOCC3)ccc2F)cc1	.	15	+	13	8	0	9	-19	-1
Clc1cccc2sc(N3CCOCC3)nc12	-1	-2	+	19	0	-1	-7	-47	-12
Cc1ccc(C(=O)O)cc1NC(=S)NC(=O)c1ccc(-c2ccc(Cl)cc2)o1	3	1	+	2	0	0	13	45*	-23
CCc1ccc(C(=O)Nc2cccc(-c3nn[nH]n3)c2)s1	0	0	i	10	-1	0	.	.	.
O=C1COc2ccc(S(=O)(=O)NCc3ccc(Cl)cc3)cc2N1	0	-1	i	2	3	1	.	.	.
CC(C)(C)CN1C(=O)C(=O)NC[C@@H]1CC1CCCCC1	.	-2	.	.	3	.	.	.	.
N#CCC(=O)Nc1ccc(C(=O)OCC(=O)c2ccc3c(c2)NC(=O)CO3)cc1	.	8	+	3	16	0	21	-3	25
CC(C)N1C(=O)CN(C2CCCCCC2)C(=O)C1c1ccccc1F (stereo unspecified)	0	5	i	-10	1	1	.	.	.
Cc1ccc2cc(S(=O)(=O)NCCC(=O)O)ccc2c1	-4	0	i	-13	2	0	.	.	.
O=C(Nc1ccc(-n2cnnn2)cc1)c1cn2ccccc2n1	1	21	+	-64	46*	104*	36	-112	-15
C#CCn1c(=NC(=O)c2cc(-c3cccs3)nc3ccccc23)sc2cc(S(N)(=O)=O)ccc21	2	7	+	-13	7	3	23	-14	9
N#C/C(=C\c1ccc(OC(=O)c2ccc(Cl)s2)cc1)c1nc2ccccc2[nH]1	-3	-7	+	3	4	0	-12	0	-33
CC(C)C(=O)Nc1ccc2c(c1)Cc1cc(NC(=O)C(C)C)ccc1-2	-3	-3	i	1	-2	2	.	.	.
CC1=CN2C(=N)/C(=C/c3ccc(Sc4ccc(Cl)cc4)o3)C(=O)N=C2S1	17	13	i	-48	10	3	.	.	.
C#CCOCCOCCOCCNc1nc(N2CCN(C(=O)C([C@@H](C)O)n3cc([C@@H](N)CCCCN)nn3)CC2)nc(N2CCN(C(=O)C([C@@H](C)O)n3cc([C@@H](N)CCCCN)nn3)CC2)n1 (stereo partly specified)	.	8	i	-1	-1	0	.	.	.
COC(=O)c1ccc2nc(-c3ccc(Cl)cc3)c(Cc3ccc(OC)cc3C)n2c1	.	17	.	.	5	.	.	.	.
NC(=O)N/N=C/c1sc(N2CCCCC2)nc1-c1cccs1	1	21	+	-3	10	-1	4	-11	-1
COc1ccc2c(C)cc(SCC(=O)c3ccc4c(c3)OCO4)nc2c1	2	1	i	1	-6	20	.	.	.
COc1ccc(CC(=O)Nc2ccc(-c3noc(-c4ccc(Cl)cc4)n3)cc2)cc1	-2	13	+	1	1	0	-1	-29	-16
Cc1ccc(C2CC(=O)C=C(Nc3ccc(Cl)cc3)C2)cc1 (stereo unspecified)	-5	35*	+	3	3	-3	-6	-65	-15
Cc1cc(NC(=O)CCN2CCN(CCO)CC2)ccc1Br	-1	-1	i	8	-5	0	.	.	.
Nc1cc2nc[nH]c2cc1N	.	6	+	-29	-2	8	-19	3	-29
N#C/C(=C\c1ccc(N2CCOCC2)c([N+](=O)[O-])c1)c1nc2ccccc2[nH]1	2	-1	i	-37	-3	0	.	.	.
O=C(COc1ccc(/C=N/NC(=O)c2ccccc2)cc1)Nc1ccc([N+](=O)[O-])cc1	2	-3	i	-6	0	0	.	.	.
SMILES	TPT1 inhibitor	HNF4A DNA FP	Rpn11 block	CRFR2-BP antag	CSN inh	CRFBP-R2 agonist	Rpn11 confirm	MMP-2 inh	Thrombin FP
CCCN(CC(=O)Nc1ccccc1C)C(=O)CCCc1c[nH]c2ccccc12	.	2	i	-33	7	-2	.	.	.
CS(=O)(=O)N(CC(=O)Nc1ccc2c(c1)OCCO2)c1ccc2c(c1)OCO2	-2	-7	+	6	0	-1	-6	-25	-5
O=C(CN(C1CCCCC1)S(=O)(=O)c1ccccc1)N1CCCC1	0	14	+	-17	1	0	-2	-4	-8
O=C(Nc1ccc(Cl)cc1)/C(=C/c1cccc(O)c1)c1nc2ccccc2s1	7	11	+	-49	-2	2	17	-8	9
COC(=O)c1[nH]c2cc(C)ccc2c1NC(=O)CN1CCN(c2ccccc2OC)CC1	3	2	i	-2	-2	-2	.	.	.
O=C(NCCCN1CCCCCC1)c1ccc2c(Cl)c3c(nc2c1)CCCC3	-4	0	+	-35	10	1	-15	21	-25
N#CCC(=O)c1ccccc1Oc1ccc(Cl)cc1	1	1	+	3	-2	-1	10	18	12
O=c1cc(-c2ccc(O)cc2)oc2c1ccc1ccccc12	.	5	+	-3	16	3	64*	-26	-13
Cc1cccc(N=C2NC(=O)/C(=C\c3cccs3)S2)c1	4	0	+	9	3	-2	-1	-40	-12
Cc1ccccc1NC(=O)Cn1nnc(S(=O)(=O)c2ccc(C(C)(C)C)cc2)c1N	1	13	+	-26	-5	6	31	-17	-6
COC(=O)C(Sc1ccc(Cl)cc1)C1SC(=S)N(Cc2ccccc2)C1=O (stereo unspecified)	.	13	+	-8	3	-2	-13	-5	-5
O=C(O)/C=C\C(=O)Nc1cccc(C(=O)Nc2cccc(O)c2)c1	-5	1	i	-7	-10	-1	.	.	.

Compound activity from PubChem.
